Bioassay records deposited in PubChem BioAssay by several laboratories.
MEKK2wt PB1 HTS: raises or lowers MEK5 binding to wildtype human MEKK2 PB1 domain. hit rate 1.1% among 290,000. bead flow cytometry, Alexa488-MEK5 binding to MEKK2 WT; actives lie on both sides. binding response (% of control), % at 10 µM; in the data active means binding response below about 67% or above about 130%; inconclusive means no clear call, values can overlap the other calls; inactive means in between
Apaf-1 inh: inhibitors of human Apaf-1 apoptosome | inhibition, % at 20 µM | reconstituted apoptosome caspase-3 activity, DEVD-Rh110 fluorescence | hit rate 0.71% among 330,000 | O14727 | AID 489030; active means inhibition of at least 40% at 20 µM;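 further: plate controls were DMSO wells for no effect and DEVD-CHO caspase inhibitor wells for full effect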
Target sequence (O14727 whole entry, looked up): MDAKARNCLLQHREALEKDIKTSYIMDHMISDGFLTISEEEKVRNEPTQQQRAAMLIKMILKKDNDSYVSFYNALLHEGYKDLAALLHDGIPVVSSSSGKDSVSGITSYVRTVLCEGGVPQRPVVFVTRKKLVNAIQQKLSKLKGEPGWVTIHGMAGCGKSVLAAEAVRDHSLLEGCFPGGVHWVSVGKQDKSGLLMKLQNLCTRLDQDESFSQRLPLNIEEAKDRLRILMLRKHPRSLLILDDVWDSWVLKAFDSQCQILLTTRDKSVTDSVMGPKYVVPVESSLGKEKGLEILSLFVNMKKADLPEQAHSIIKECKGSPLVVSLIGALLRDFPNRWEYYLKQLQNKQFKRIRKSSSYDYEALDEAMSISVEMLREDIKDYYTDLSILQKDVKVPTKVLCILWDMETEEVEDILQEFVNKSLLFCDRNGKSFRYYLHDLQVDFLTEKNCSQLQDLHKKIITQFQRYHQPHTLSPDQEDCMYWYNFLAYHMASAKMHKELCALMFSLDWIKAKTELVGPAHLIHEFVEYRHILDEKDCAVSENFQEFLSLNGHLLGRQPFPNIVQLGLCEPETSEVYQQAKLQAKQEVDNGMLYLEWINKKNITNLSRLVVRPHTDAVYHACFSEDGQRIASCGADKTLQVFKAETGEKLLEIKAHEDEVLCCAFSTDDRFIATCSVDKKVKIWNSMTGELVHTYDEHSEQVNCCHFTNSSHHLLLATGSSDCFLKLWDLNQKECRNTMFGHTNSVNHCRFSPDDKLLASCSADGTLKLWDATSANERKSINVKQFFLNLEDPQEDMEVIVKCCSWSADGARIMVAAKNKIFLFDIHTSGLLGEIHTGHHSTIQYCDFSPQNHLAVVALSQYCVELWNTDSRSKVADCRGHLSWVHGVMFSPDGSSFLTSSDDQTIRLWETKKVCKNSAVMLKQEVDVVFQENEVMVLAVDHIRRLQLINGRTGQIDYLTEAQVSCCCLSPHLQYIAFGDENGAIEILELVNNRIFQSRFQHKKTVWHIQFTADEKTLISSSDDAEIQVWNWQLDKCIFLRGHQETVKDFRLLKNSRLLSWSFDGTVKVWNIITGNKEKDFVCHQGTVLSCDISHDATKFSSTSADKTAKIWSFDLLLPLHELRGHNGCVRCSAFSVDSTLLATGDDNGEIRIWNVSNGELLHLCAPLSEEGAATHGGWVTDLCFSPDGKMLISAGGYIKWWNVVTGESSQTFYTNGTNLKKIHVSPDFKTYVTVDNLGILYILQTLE
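Medium: Hepes buffer, pH 7.5 / System: biochemical Apaf-1 apoptosome reconstitution / Measured by: Rh110 fluorescence, excitation 480 nm, emission 540 nm / Times: compound with Apaf-1, dATP, procaspase-3 30 min, then 50 min reaction, room temperature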
PREPL inh: inhibitors of human prolyl oligopeptidase-like enzyme PREPL. Q4J6C6. recombinant PREPL, fluorescence polarization activity-based probe. inhibition, % at 5.96 µM. hit rate 0.68% among 320,000; in the data active means inhibition above about 43%;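 further: 0% = enzyme with DMSO and 100% = wells lacking enzyme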
UBC13 inh: blocks human UBC13 polyubiquitin chain formation. P61088. TR-FRET. inhibition, % at 20 µM. hit rate 0.47% among 330,000; in the data active means inhibition above about 45%, passing the limit was not always enough; inconclusive means no clear call, values can overlap the other calls
MEKK2mut PB1 HTS: signal of MEK5 binding to mutant human MEKK2 PB1 domain | hit rate 0.35% among 290,000 | bead flow cytometry, Alexa488-MEK5 binding to MEKK2 mutant | percent response, % at 10 µM; in the data active means percent response above about 24%, passing the limit was not always enough
MEKK3 PB1 HTS: raises or lowers MEK5 binding to the human MEKK3 PB1 domain. Q99759. bead-based flow cytometry, Alexa488-MEK5 binding to MEKK3; actives lie on both sides; 0 = blocked by unlabeled MEK5, 100 = vehicle. binding response (% of control), % at 10 µM. hit rate 1.4% among 290,000. AID 1529;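 active means binding response more than 3 SD above or below the average of its plate-row segment, actives on both sides; inconclusive means wells at one plate position flagged as instrument error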;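 further: Alexa488 bead fluorescence after subtracting the streptavidin-only scavenger bead signal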
Casp3 counter: caspase-3 inhibition (UBC13 counter-screen) | shares compounds with UBC13 inh | Recombinant caspase-3, Caspase-Glo 3/7 luminescence, 60 min | inhibition, % at 20 µM | hit rate 4% among 1,400;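 active means mean inhibition across replicates above about 26%, limit read from the data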;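 further: plate controls were DMSO with caspase-3 for no effect and DMSO wells lacking enzyme for full effect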
UBC13 conf: human UBC13 polyubiquitin inhibition, confirmed; shares compounds with UBC13 inh; inhibition, % at 10 µM; UBC13 polyubiquitination, TR-FRET, biochemical; hit rate 68% among 1,400; in the data active means inhibition above about 45%; inconclusive means no clear call, values can overlap the other calls
The depositor's hits bear a star; ? = inconclusive; . = no result shown. The list is not random: actives were taken first. Their share in the collection is about 3.1%.

SMILES	MEKK2wt PB1 HTS	Apaf-1 inh	PREPL inh	UBC13 inh	MEKK2mut PB1 HTS	MEKK3 PB1 HTS	Casp3 counter	UBC13 conf
CCCOc1ccc(NC(=O)CC2C(=O)N(CC)C(=S)N2CCNC(C)=O)cc1 (centres undefined)	91	3	1	-1	-4	88	.	.
O=[N+]([O-])c1ccc2[nH]c(O)c(N=NC(=S)NCC3CCCO3)c2c1 (centres undefined)	94	-17	9	91*	-4	92	4	94*
Oc1c(C(c2cccs2)N2CCOCC2)sc2ncnn12 (centres undefined)	114	16	14	1	11	110	.	.
Cc1ccc(OCCCC(=O)Nc2ccc(S(=O)(=O)N3CCOCC3)cc2)cc1	.	-1	4	56*	.	.	-3	37
Cn1c(SCC(=O)c2ccc(F)cc2)ncc(C(=O)Nc2ccccc2)c1=O	.	1	-7	58*	.	.	79*	69*
COc1ccc(Cl)cc1Nc1nc(NCCO)nc(N2CCCCC2)n1	112	8	5	62*	5	105	6	32
COc1ccc(CN(C)Cc2c(O)ccc3cc(Br)ccc23)cc1OC	110	22	17	8	3	102	.	.
COc1ccc(C(CNC(=O)c2c(C)nn(Cc3ccc(C)cc3)c2Cl)N2CCOCC2)cc1 (centres undefined)	.	5	10	9	.	.	.	.
Cc1cccc(N(C(=O)c2snc(C(N)=O)c2N)C(C(=O)NC2CCCC2)c2ccc(C)o2)c1 (centres undefined)	93	14	11	55*	-1	99	1	39
O=C(O)c1ccccc1Nc1ccccc1C(=O)O	103	-1	-1	-4	7	108	.	.
Cc1cccc(/C=C2/Sc3ccc(C(=O)NCCN4CCCC4)cc3NC2=O)c1	183*	33	18	60*	46*	105	3	94*
COc1ccc(C(CNC(=O)c2ccc(-c3nc4ccccc4s3)o2)N2CCCC2)cc1 (centres undefined)	.	26	-67	61*	.	.	8	53*
COc1ccc(C2CC(=O)c3cnc(N4CCc5ccccc54)nc3C2)cc1OC (centres undefined)	103	6	5	60*	1	103	2	?
Cc1cccc2c1-c1sc(C(=O)NCCCN3CCC(C)CC3)cc1CO2	186*	26	38	53*	29*	107	2	86*
CCn1c(=O)cc(SCC(=O)NCCCN2CCN(c3ccc(F)cc3)CC2)c2ccccc21	119	-3	12	92*	11	105	0	?
COc1cccc(NC(=O)CCC2CCN(C(=O)c3ccc(C(C)=O)s3)CC2)c1	102	-6	3	3	3	101	.	.
CC(C)(C)c1cc(C(=O)N/N=C/c2ccccn2)n[nH]1	103	-20	3	62*	1	106	-2	-10
O=c1cc(N2CCN(c3ccccc3F)CC2)[nH]c(=O)n1-c1ccc(Br)cc1	109	7	2	-6	13	104	.	.
COc1cc(C(CCN2CCOCC2)c2c(OC)cc(OC)c3c(-c4ccccc4)cc(=O)oc23)cc(OC)c1OC (centres undefined)	.	35	.	.	.	.	.	.
COC(=O)c1ccc(CNC(=O)c2ccc(NS(=O)(=O)c3ccc4[nH]c(=O)[nH]c4c3)cc2)cc1	.	7	10	-5	.	.	.	.
CC(C)Oc1ccc(Cl)cc1Nc1nc(NCCO)nc(N2CCCC2)n1	114	25	10	60*	3	109	8	34
CCOC(=O)c1cc(-c2ccccc2)nc2c1c(C)nn2-c1ccccn1	104	16	-6	62*	1	103	1	45
CCCCN(C(=O)/C=C/c1ccco1)c1c(N)n(CCC)c(=O)[nH]c1=O	102	-24	9	14	3	105	.	.
COC(=O)C1=C(C)N(Cc2ccccc2)C(=NCc2cccc(Cl)c2)N[C@H]1c1cccc(F)c1	.	67*	-61	72*	.	.	-1	86*
CCC(C)[C@H](NC(=O)NCc1cccs1)C(=O)OC (some centres undefined)	97	-13	7	-3	-1	98	.	.
SMILES	MEKK2wt PB1 HTS	Apaf-1 inh	PREPL inh	UBC13 inh	MEKK2mut PB1 HTS	MEKK3 PB1 HTS	Casp3 counter	UBC13 conf
CCOc1ccc(S(=O)(=O)N2CCCCC2)cc1NC(=O)Cc1cccc(C(F)(F)F)c1	.	19	12	-7	.	.	.	.
COc1ccc2c(COC(=O)[C@@H]3CCCN3S(=O)(=O)c3ccc(Cl)cc3)cc(=O)oc2c1	.	23	.	10	.	.	.	.
O=C(Nc1ccnn1C1CCN(CCCc2ccccc2)CC1)c1ccccc1Cl	105	1	-24	17	1	91	.	.
CCOc1ccc(-c2[nH]ncc2Oc2cccc(OC)c2)c(O)c1	93	12	9	63*	-8	84	3	60*
O=C(CCCc1c[nH]c2ccccc12)NCCc1c[nH]c2ccccc12	99	5	19	7	5	101	.	.
CC1CCCC(C)N1CCCNC(=O)C1CCCN(c2ncnc3c2nc2n3CCCCC2)C1 (centres undefined)	98	9	28	56*	-11	94	2	88*
COc1cc2nc(Nc3ccc(F)cc3)nc(N)c2cc1OC	133	17	21	19	22	105	.	.
CN1CCN(CC(O)COC(c2ccc(Cl)cc2)c2ccc(Cl)cc2)CC1 (centres undefined)	125	14	-2	12	7	100	.	.
CCC(=O)c1cc2c(C)cc(=O)oc2c(C)c1O	99	0	21	45*	-1	104	-2	?
Cc1n(N)c2ccccc2[n+]1CC(=O)c1ccccc1	105	-2	8	-12	5	105	.	.
O=C(CCCn1c(=S)[nH]c2ccc(Br)cc2c1=O)N1CCN(c2ccccn2)CC1	92	7	-156	45*	0	102	-2	44
Cc1ccc2[nH]c(O)c(N=NC(N)=S)c2c1	96	9	-8	79*	5	96	-2	96*
CC(Nc1c[nH]c(=O)[nH]c1=O)c1ccccc1 (centres undefined)	103	2	.	6	1	105	.	.
Cc1ccc(CNC(=O)CSc2nc3ccsc3c(=O)n2Cc2ccc(C(=O)O)cc2)cc1	82	4	10	56*	-9	82	6	64*
O=C1CCCN1C(=O)CSc1ncnc2sccc12	.	-9	.	3	.	.	.	.
